# Rows were chosen to be rich in hits. Some 2.1% of all compounds tested hit in one or more screens of this group.
# MEKK3 PB1 HTS = modulators of MEKK3-MEK5 PB1 binding, primary screen, biochemical, wildtype MEKK3, multiplex bead flow cytometry, Alexa488-MEK5; actives 1.4% (n = 290,000); Mitogen-activated protein kinase kinase kinase 3 (Homo sapiens), Q99759; bead-based flow cytometry, Alexa488-MEK5 binding to MEKK3; actives lie on both sides; 0 = blocked by unlabeled MEK5, 100 = vehicle; binding response (% of control), % at 10 µM;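 active = binding response more than 3 SD above or below the average of its plate-row segment, actives on both sides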;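 also: Alexa488 bead fluorescence after subtracting the streptavidin-only scavenger bead signal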
# GSK3beta inhib = human GSK3beta kinase inhibitors, primary screen, biochemical, cell-free homogeneous, HTS. activity score (negative = inhibition), % at 10 µM. actives 0.038% (n = 300,000). Glycogen synthase kinase-3 beta (Homo sapiens), P49841. GST-GSK3beta kinase, ADP-Glo luminescence, 60 min; hits give low values;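 active = more than half of replicate wells score below -50%, meaning over 50% inhibition versus plate controls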;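 also: 0% = median DMSO wells and -100% = median GW8510 positive control wells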
#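 Test system: GST-tagged human GSK3beta kinase, cell-free; evaluation: activity score scaled between in-plate DMSO and GW8510 controls; measured by: ADP-Glo luminescence; incubation: 60 min reaction, RT; benchmarks: DMSO and 20 µM GW8510; reagent: peptide substrate plus 25 µM ATP (final); medium: Tris/MgCl2 kinase buffer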
# MEKK2wt PB1 HTS = modulators of MEK5 binding to wildtype MEKK2, primary screen, biochemical, multiplex bead flow cytometry, Alexa488-MEK5; Alexa488-MEK5 binding to MEKK2 WT; actives lie on both sides; actives 1.1% (n = 290,000); binding response (% of control), % at 10 µM; Mitogen-activated protein kinase kinase kinase 2 (Homo sapiens), Q9Y2U5; in the data active = binding response below about 67% or above about 130%
# STK33 inh = inhibitors of purified STK33 kinase, primary screen, biochemical, ADP-Glo luminescence, homogeneous, cell-free. Serine/threonine-protein kinase 33 (Homo sapiens), Q9BYT3. MBP phosphorylation. inhibition, % at 10 µM. actives 0.073% (n = 320,000). AID 2661, 2010;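 active = inhibition at or above 25%, using the most active replicate where run in duplicate; inactive = inhibition below 25%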
# Target sequence (Q9BYT3 whole entry, looked up): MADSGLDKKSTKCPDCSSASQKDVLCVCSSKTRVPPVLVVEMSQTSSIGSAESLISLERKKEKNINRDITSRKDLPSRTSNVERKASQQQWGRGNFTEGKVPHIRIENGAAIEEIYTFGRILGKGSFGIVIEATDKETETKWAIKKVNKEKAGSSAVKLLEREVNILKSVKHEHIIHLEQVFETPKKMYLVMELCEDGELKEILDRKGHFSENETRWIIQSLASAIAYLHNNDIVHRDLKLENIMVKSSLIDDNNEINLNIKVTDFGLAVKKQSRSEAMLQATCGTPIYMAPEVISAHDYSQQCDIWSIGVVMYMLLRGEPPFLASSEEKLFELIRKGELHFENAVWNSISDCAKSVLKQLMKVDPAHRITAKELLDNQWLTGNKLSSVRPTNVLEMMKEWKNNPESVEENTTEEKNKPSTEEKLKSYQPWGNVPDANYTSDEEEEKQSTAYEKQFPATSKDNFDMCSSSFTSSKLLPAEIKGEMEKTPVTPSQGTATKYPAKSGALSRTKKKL
# MEKK2 mut-MEK5 = MEK5 binding signal on mutant MEKK2 PB1, primary screen, biochemical, multiplex bead flow cytometry, Alexa488-MEK5; percent response, % at 10 µM; Alexa488-MEK5 binding to MEKK2 mutant; actives 0.35% (n = 290,000); AID 1530, 2009; in the data active = percent response above about 24%, passing the limit was not always enough
# GSK3 alpha inh = blockers of GSK3A enzyme activity – biochemical, luminescence, cell-free homogeneous, HTS, primary screen; Glycogen synthase kinase-3 alpha (Homo sapiens), P49840; GSK-3 alpha kinase, ADP-Glo luminescence, 60 min; inhibition, % at 10 µM; actives 0.1% (n = 320,000);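 active = more than half of replicates show inhibition above 20%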;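 also: GST-tagged GSK-3 alpha with peptide substrate and 25 µM ATP; 0% = DMSO neutral wells and 100% = GW8510 positive control wells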
# MEKK2wt confirm = modulators of MEK5 binding to wildtype MEKK2, confirmation, biochemical, single concentration, multiplex bead flow cytometry; shares compounds with MEKK3 PB1 HTS; Alexa488-MEK5 binding to MEKK2 WT; actives lie on both sides; binding response (% of control), % at 10 µM; actives 2.4% (n = 5,900); AID 1892, 2009; in the data active = binding response below about 16% or above about 210%; inactive = in between
# MEKK2mut-MEK5 = mutant MEKK2 PB1-MEK5 binding signal retest – biochemical, single concentration, multiplex bead flow cytometry, confirmation. shares compounds with MEKK3 PB1 HTS. AID 1893, 2009. actives 2% (n = 5,900). Alexa488-MEK5 binding to MEKK2 mutant. percent response, % at 10 µM; in the data active = percent response mostly above about 71%, no sharp cut-off; inactive = mostly below about 38%;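 also: higher means compound restores mutant binding toward wildtype level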
# MEKK3 confirm = MEKK3 wild-type PB1 binding to MEK5, inhibitors, confirmation, biochemical, bead multiplex flow cytometry, single concentration, wildtype | shares compounds with MEKK3 PB1 HTS | Alexa488-MEK5 binding to MEKK3; hits give low values | binding response (% of control), % at 10 µM | actives 1.8% (n = 5,900) | AID 1894, 2009;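 active = binding response below 72% of control, or above a set upper limit, though filed actives all read lower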;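 also: 100% = DMSO only wells and 0% = binding blocked by excess unlabeled MEK5; lower values mean stronger disruption of MEK5 binding to MEKK3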
# * = called active by the depositor; . = no result shown; [ ] = remark or other dose.
SMILES,MEKK3 PB1 HTS,GSK3beta inhib,MEKK2wt PB1 HTS,STK33 inh,MEKK2 mut-MEK5,GSK3 alpha inh,MEKK2wt confirm,MEKK2mut-MEK5,MEKK3 confirm
CCOCCn1c(CN2CCN(C(c3ccccc3)c3ccccc3)CC2)nc2c1c(=O)n(C)c(=O)n2C,99,1,105,0,3,1,.,.,.
CCN(c1ccccc1)S(=O)(=O)c1cc(C(=O)Nc2ccccc2Cl)ccc1F,66*[inhibitor],-1,100,-2,1,-1,92,-3,100
Cc1ccc(NC(=O)COC(=O)C2(c3ccc(Cl)cc3)CCCC2)cc1,153*,-8,121,-1,1,-3,103,3,103
Cn1c(/C=C/c2ccc(Cl)cc2Cl)c([N+](=O)[O-])c(=O)n(C)c1=O,106,1,108,0,5,-4,.,.,.
CC(=O)Nc1cccc2c1C(=O)N(c1cccc(C)c1)C2=O,73*[inhibitor],0,84,-1,8,3,30,-20,53*
Cc1cccc(N2CCN(C(=O)CCC(=O)N3CC(C)Oc4ccc(C)cc43)CC2C)c1 (stereo not given),95,-1,94,0,-6,-2,.,.,.
Cc1ccc(SCC(=O)NCCSCc2ccccc2)cc1,112,2,101,-1,-1,1,.,.,.
CC(C)(C)c1csc(NC(=O)c2ccc(Cl)s2)n1,105,0,109,1,7,-1,.,.,.
CC(OC(=O)c1cccs1)C(=O)NCc1ccccc1 (stereo not given),131*,-2,121,-1,9,-2,97,-3,101
O=C(CN1CCC(NC(=O)c2ccc(Br)cc2)CC1)NCc1cccs1,78,-1,91,-1,-12,3,.,.,.
CCc1ccc(C(=O)NC(CCSC)C(=O)OC)cc1 (stereo not given),3.0*[inhibitor],-1,3.0*[inhibitor],0,4,1,93,-5,100
OC(CNCCc1ccccc1)COc1ccc(OCC(O)CNCCc2ccccc2)cc1 (stereo not given),98,-2,172*,-1,40,0,172,39,107
O=C(O)Cn1cc(CN2CCOCC2)c2ccccc21,106,-1,104,-1,3,-1,.,.,.
CN1CCN(Cc2ccc(Sc3ccc(Cl)cc3)c([N+](=O)[O-])c2)CC1,107,-1,157*,.,27,2,122,8,102
Cc1cccc(C(=O)Oc2ccccc2C(=O)N2CCOCC2)c1,99,1,99,0,-1,1,.,.,.
COC(=O)c1cc(S(=O)(=O)N2CCN(Cc3ccccc3)CC2)c[nH]1,98,-1,100,-1,3,-3,.,.,.
Cc1ccc(C(=O)Nc2ccc(C(=O)N3CCCCC3)cc2)o1,108,-10,115,14,9,14,.,.,.
CCOC(=O)Cn1nc(C)c(NC(=O)COc2cccc(Cl)c2)c1C,132*,4,119,-1,0,-3,106,7,104
COCCCn1c(SCC(=O)NCc2ccccc2)nc2ccccc2c1=O,93,-1,100,-1,2,-2,.,.,.
CCC(=O)c1ccc(OCC(O)CN2CCOCC2)cc1 (stereo not given),2.0*[inhibitor],-1,2.0*[inhibitor],-4,-31,-1,99,-2,101
CCCCN1/C(=C/c2ccc3ccccc3[n+]2CC)Sc2ccccc21,93,-3,59,.,-10,.,.,.,.
O=C(Cc1coc2ccc3ccccc3c12)NC1CCCc2ccccc21 (stereo not given),135*,2,106,.,1,.,97,-9,95
O=C(N/N=C/c1ccccc1F)NC1CCCCC1,140*,-3,105,-3,1,-1,69,-17,68*
CCCOc1ccc(N2C(=O)CC(NCc3ccc(S(N)(=O)=O)cc3)C2=O)cc1 (stereo not given),99,-7,104,-1,-7,-1,.,.,.
O=C1Cc2cc(S(=O)(=O)NCc3ccccc3Cl)cc3c2N1CCC3,103,0,98,0,4,3,.,.,.
SMILES,MEKK3 PB1 HTS,GSK3beta inhib,MEKK2wt PB1 HTS,STK33 inh,MEKK2 mut-MEK5,GSK3 alpha inh,MEKK2wt confirm,MEKK2mut-MEK5,MEKK3 confirm
CC(C)N(CCCNC(=O)Cn1ncc2c([nH]c3ccccc32)c1=O)Cc1ccccc1,101,3,117,0,10,0,.,.,.
O=C(NCCCN1CCCC1)[C@H](CSCc1ccccc1)N1Cc2ccccc2C1=O,97,-4,96,-2,-4,-2,.,.,.
COc1cc(NC(=O)c2cc(C)nc3ccccc23)cc(OC)c1OC,142*,3,122,-1,10,-2,110,6,105
CCCn1c(SCC(=O)N2c3ccccc3Sc3ccccc32)nc2c1c(=O)n(C)c(=O)n2C,94,0,89,0,-6,-2,.,.,.
OC(CN1CCCCC1)Cn1c2ccc(Cl)cc2c2cc(Cl)ccc21 (stereo not given),106,-2,203*,-1,48*,-1,202,63,112
Cc1ccccc1NC1=NC(=S)N(CC(N)=O)C12CCOC(C)(C)C2 (stereo not given),47*[inhibitor],1,48,-1,-8,1,99,1,104
